42 compounds from ChEMBL document CHEMBL1149177, “Meta-substituted aryl(thio)ethers as potent partial agonists (or antagonists) for the histamine H3 receptor lacking a nitrogen atom in the side chain” (J Med Chem, 2004) can be followed below.

Each structure is given as a SMILES string. Bounds are passed on as bounds.

The species entered for assay [1] is Mus musculus. Nature of the assay: Intrinsic activity was determined inhibition of brain N-mehtylhistamine formation in mice relative to imetit. It is filed as functional. In a few lines: (§1)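 Oxalate salt given orally as solution or suspension in 1% methylcellulose to groups of 6–12 male Swiss mice (18–22 g); doses 0.15–30 mg/kg. Cerebral cortex taken 90 min later, homogenized in ice-cold 0.4 N perchloric acid, Nτ-methylhistamine measured by radioimmunoassay. Agonist maxima referenced to imetit 10 mg/kg; antagonist maxima to thioperamide 10 mg/kg; ED50 as free base.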

Assay [2] relates to Mus musculus. Put plainly: In vivo inhibition of brain N-methyl-histamine formation in mice when administered perorally in presence of oxalate salt. It is filed as functional. Particulars: po. In a few lines: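 Male Swiss mice (18–22 g), groups of 6–12, given oxalate salt orally as solution or suspension in 1% methylcellulose. Cerebral cortex taken 90 min after dosing, homogenized in ice-cold 0.4 N perchloric acid. Nτ-methylhistamine measured by radioimmunoassay. Agonist maximal effect referenced to imetit 10 mg/kg; antagonist maximal effect referenced to thioperamide 10 mg/kg. ED50 given as free base.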

In assay [3] the target is Histamine H3 receptor (Rattus norvegicus) (UniProt Q9QYN8). Nature of the assay: In vitro intrinsic activity against histamine H3 receptor using [3H]histamine as radioligand from rat cerebral cortex synaptosomes with respect to histamine. The class given is subcellular. The note with it: Brain. A digest of the protocol:
(§2)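 Rat cerebral cortex synaptosomes preincubated 30 min at 37 °C with L-[3H]histidine to label histamine stores; K+-evoked depolarization-induced [3H]histamine release measured. Intrinsic activity taken as maximal inhibition by test substance relative to that from histamine (1 μM). Antagonism read as blockade of the histamine effect, expressed as Ki.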

For assay [4], the target named is Histamine H3 receptor (Mus musculus) (UniProt P58406). Nature of the assay: Activity against Histamine H3 receptor mediated inhibition of [3H]norepinephrine release from mouse brain; Partial agonist. The class given is functional. The note with it: filed as partial agonist.
For another assay, the species on record is Cavia porcellus. Nature of the assay: Tested for activity of compound against neurogenic contractions of guinea pig jejunum; Potent antagonist. Particulars: filed as antagonist. It is filed as functional.
Assay [5] concerns the target Histamine H3 receptor (Cavia porcellus) (UniProt Q9JI35). Nature of the assay: In vitro activity against histamine H3 receptor in guinea pig ileum; Antagonist. It is filed as functional, tissue-based. Particulars: filed as antagonist.
The target of assay [6] is Histamine H3 receptor (Homo sapiens) (UniProt Q9Y5N1). Nature of the assay: Tested in vivo for activity against histamine H3 receptor; Full agonist. It is filed as functional, organism-based. Particulars: filed as agonist. In a few lines:
as §1

For assay [7], the target named is Histamine H3 receptor (Rattus norvegicus) (UniProt Q9QYN8). Put plainly: In vitro activity against histamine H3 receptor in rat synaptosomes; Partial agonist. The class given is functional, subcellular. Particulars: Brain; filed as partial agonist. In a few lines: as §2
Another assay deals with Histamine H3 receptor (Rattus norvegicus, UniProt Q9QYN8). Nature of the assay: In vitro inhibitory activity against histamine H3 receptor using [3H]histamine as radioligand from rat cerebral cortex synaptosomes. It is filed as subcellular, Brain. A digest of the protocol: as §2
In assay [8] the target is Histamine H3 receptor (Homo sapiens) (UniProt Q9Y5N1). Nature of the assay: Tested for activity against histamine H3 receptor; Weak antagonist. The note with it: filed as antagonist. It is filed as functional.
The target of assay [9] is Histamine H3 receptor (Cavia porcellus) (UniProt Q9JI35). Nature of the assay: Tested for activity of compound against histamine H3 receptor in guinea pig ileum; Antagonist. The class given is functional, tissue-based. Particulars: filed as antagonist.
Assay [10] deals with Histamine H3 receptor (Rattus norvegicus) (UniProt Q9QYN8). Nature of the assay: In vitro intrinsic activity against histamine H3 receptor using [3H]histamine as radioligand from rat cerebral cortex synaptosomes with respect to histamine; No detectable agonism. The class given is functional, subcellular. The note with it: Brain. A digest of the protocol:
as §2

The species entered for the next assay is Rattus norvegicus. Put plainly: In vitro effective concentration of compound required to reduce histamine release from rat synaptosomes. The class given is functional. Particulars: Brain. In a few lines:
as §2

The target in assay [11] is Histamine H3 receptor (Mus musculus) (UniProt P58406). Put plainly: Tested for activity against histamine H3 receptor in vivo in mice; Weak agonist. It is filed as functional, organism-based. Particulars: filed as partial agonist. In a few lines: as §1
Assay [12] deals with Mus musculus. Nature of the assay: In vivo Intrinsic activity inhibition of brain N-mehtylhistamine formation in mice relative to imetit; Antagonist. The class given is functional. A digest of the protocol: as §1
In assay [13] the target is Histamine H3 receptor (Homo sapiens) (UniProt Q9Y5N1). Put plainly: Agonistic activity against histamine H3 receptor; Partial agonist. The class given is functional. The note with it: filed as partial agonist.

Sequence of Histamine H3 receptor (Rattus norvegicus) (Q9QYN8 whole entry): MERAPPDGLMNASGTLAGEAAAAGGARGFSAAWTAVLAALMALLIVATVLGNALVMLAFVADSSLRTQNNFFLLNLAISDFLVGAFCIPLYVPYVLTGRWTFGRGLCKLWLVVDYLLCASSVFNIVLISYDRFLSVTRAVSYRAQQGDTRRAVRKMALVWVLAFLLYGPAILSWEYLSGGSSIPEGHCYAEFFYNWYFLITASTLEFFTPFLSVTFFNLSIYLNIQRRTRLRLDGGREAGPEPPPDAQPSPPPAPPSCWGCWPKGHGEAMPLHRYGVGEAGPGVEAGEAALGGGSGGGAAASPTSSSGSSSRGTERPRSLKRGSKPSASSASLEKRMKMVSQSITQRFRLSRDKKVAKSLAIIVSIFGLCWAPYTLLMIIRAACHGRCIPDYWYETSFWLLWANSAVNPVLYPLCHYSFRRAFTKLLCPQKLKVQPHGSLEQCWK
Sequence of Histamine H3 receptor (Q9QYN8 whole entry): as above
Sequence of Histamine H3 receptor (Cavia porcellus) (Q9JI35 whole entry): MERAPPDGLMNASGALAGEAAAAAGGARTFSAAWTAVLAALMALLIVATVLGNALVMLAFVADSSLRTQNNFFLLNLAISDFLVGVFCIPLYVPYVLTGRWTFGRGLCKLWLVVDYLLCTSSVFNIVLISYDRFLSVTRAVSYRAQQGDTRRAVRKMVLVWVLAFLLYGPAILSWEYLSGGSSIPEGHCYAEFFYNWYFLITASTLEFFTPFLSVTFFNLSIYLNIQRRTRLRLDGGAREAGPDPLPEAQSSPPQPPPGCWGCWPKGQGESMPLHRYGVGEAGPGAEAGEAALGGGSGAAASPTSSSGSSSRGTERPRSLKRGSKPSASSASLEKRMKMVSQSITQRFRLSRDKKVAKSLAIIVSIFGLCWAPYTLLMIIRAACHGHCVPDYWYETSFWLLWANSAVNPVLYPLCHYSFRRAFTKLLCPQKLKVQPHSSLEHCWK
Sequence of Histamine H3 receptor (Mus musculus) (P58406 whole entry): as the sequence (Q9QYN8 whole entry) above, with T15A, A286T, A290G, R387H, I389V counted along it
Sequence of Histamine H3 receptor (Homo sapiens) (Q9Y5N1 whole entry): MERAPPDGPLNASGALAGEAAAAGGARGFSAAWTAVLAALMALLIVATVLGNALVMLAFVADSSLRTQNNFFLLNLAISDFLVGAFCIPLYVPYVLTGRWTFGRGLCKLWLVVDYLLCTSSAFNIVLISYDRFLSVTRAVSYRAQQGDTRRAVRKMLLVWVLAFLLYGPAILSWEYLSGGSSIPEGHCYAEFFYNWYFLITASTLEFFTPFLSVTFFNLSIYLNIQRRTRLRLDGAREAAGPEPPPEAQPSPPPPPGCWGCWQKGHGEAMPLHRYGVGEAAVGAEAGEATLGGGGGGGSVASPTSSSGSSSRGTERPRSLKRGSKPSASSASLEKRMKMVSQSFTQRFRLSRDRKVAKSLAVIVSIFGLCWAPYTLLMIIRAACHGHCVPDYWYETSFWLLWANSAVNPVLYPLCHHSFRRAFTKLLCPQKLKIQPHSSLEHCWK

In the assay filed under Mus musculus [1], `FC(F)(F)c1cccc(OCCCCc2c[nH]cn2)c1` showed an Intrinsic activity of 0.7. The ED50 is the dose that gives a 50% effect, or the effect in half of the subjects. Turning to `CCc1cccc(OCCCc2c[nH]cn2)c1`, the Intrinsic activity came to 0.85 in the assay filed under Mus musculus [1] and 0.2 in assay [3]. For the same compound, the ED50 in the assay on Mus musculus [2] is about 1 mg/kg. `NC[C@H]1CC[C@H](c2c[nH]cn2)O1`: the Activity result in assay [4] was “Partial agonist”; in the assay listed under Cavia porcellus it was “Antagonist”. Regarding `CC(C)CCOCCCc1c[nH]cn1`, the Activity entry is “Antagonist” in [5], “Agonist” in assay [6] and “Partial agonist” in assay [7]. Broadly, the Ki is the equilibrium dissociation constant of an inhibitor or competing ligand from its target. Take `FC(F)(F)c1ccccc1OCCCc1c[nH]cn1`: the ED50 with Mus musculus [2] is over 10 mg/kg. The same compound displayed a Ki at Histamine H3 receptor of about 500 nM. With `CC(C)NC(=O)OCCCc1c[nH]cn1`, the Activity entry is “Partial antagonist” in assay [8] and “Antagonist” in assay [9]. `C[C@H]1NCC[C@@H]1c1c[nH]cn1`: the values for the Activity result (in assay [4]; in the assay filed under Cavia porcellus) were “Partial agonist” and “Antagonist”, respectively. In the case of `CC(=O)c1cccc(OCCCc2c[nH]cn2)c1`, the Intrinsic activity in the assay filed under Mus musculus [1] amounted to 0.9; in assay [3], 0.15. Further, in the assay with Mus musculus [2], the median effective dose (ED50) is 0.4 mg/kg. `CC(C)c1cccc(OCCCc2c[nH]cn2)c1`: the results for the Intrinsic activity (in the assay filed under Mus musculus [1]; in assay [3]) were 0.82 and 0.3, respectively. Also, in the assay with Mus musculus [2], the ED50 amounted to 0.5 mg/kg.

In the case of `N=C(N)CCCc1c[nH]cn1`, the values for the Activity entry (in assay [4]; in the assay filed under Cavia porcellus) were “Partial agonist” and “Antagonist”, respectively. With `c1nc(CC2CCNCC2)c[nH]1`, the Activity result in [4] was “Partial agonist”; in the assay listed under Cavia porcellus, “Antagonist”. Take `CC(C)(C)c1cccc(OCCCc2cnc[nH]2)c1`: on Histamine H3 receptor, the Ki is 22 nM. With `Cc1cccc(OCCCc2cnc[nH]2)c1`, the median effective dose (ED50) in the assay on Mus musculus [2] is over 10 mg/kg. Affinity on Histamine H3 receptor was put at a Ki of 37 nM. The term EC50 denotes the concentration at which the effect is half-maximal. A lower EC50 goes with greater potency. In the case of `FC(F)(F)c1cccc(OCCCc2c[nH]cn2)c1`, the Intrinsic activity in the assay listed under Mus musculus [1] came out at 1; in assay [10] it was 0.4. The ED50 in the assay on Mus musculus [2] was found to be 0.6 mg/kg. Affinity at Histamine H3 receptor was put at a Ki of 8.4 nM. In the assay filed under Rattus norvegicus, this compound returned a concentration giving a half-maximal response (EC50) of 98 nM. `FC(F)(F)c1cccc(CCCCc2c[nH]cn2)c1` had an Intrinsic activity in the assay filed under Mus musculus [1] of 0. Also, the ED50 in the assay on Mus musculus [2] is 6.5 mg/kg. For the same compound, the Ki at Histamine H3 receptor is 38 nM. On to `CC(C)CNC(=O)OCCCc1c[nH]cn1`, for which, in [9], the Activity entry was “Antagonist”.

On to `FC(F)(F)c1ccc(OCCCc2c[nH]cn2)cc1`, for which the Intrinsic activity in the assay filed under Mus musculus [1] was found to be 0. Further, in the assay with Mus musculus [2], the median effective dose (ED50) was 0.6 mg/kg.

Turning to `O=[N+]([O-])c1cccc(OCCCc2cnc[nH]2)c1`, at Histamine H3 receptor, the Ki stood at 9.4 nM.

In the case of `Brc1cccc(OCCCc2c[nH]cn2)c1`, the median effective dose (ED50) in the assay with Mus musculus [2] is over 10 mg/kg. The compound further displayed an Intrinsic activity in [10] of under 0.1. `NCC[C@@H]1C[C@@H]1c1c[nH]cn1`: the results for the Activity result (in [4]; in the assay listed under Cavia porcellus) were “Partial agonist” and “Antagonist”, respectively.

Turning to `N#Cc1cccc(OCCCc2cnc[nH]2)c1`, the median effective dose (ED50) with Mus musculus [2] was over 10 mg/kg. The same compound came in with an inhibitory constant (Ki) at Histamine H3 receptor of 108 nM.

For the compound `FC(F)(F)c1cc(OCCCc2c[nH]cn2)cc(C(F)(F)F)c1`, the Intrinsic activity in the assay filed under Mus musculus [1] turned out to be 0. Further, the ED50 in the assay with Mus musculus [2] stood at 4.8 mg/kg. At Histamine H3 receptor, this compound came in with an inhibition constant Ki of 116 nM. In the case of `C[C@@H](N)Cc1c[nH]cn1`, the Activity entry was “Partial agonist” in [4] and “Antagonist” in the assay filed under Cavia porcellus.

For `CC(C)(C)NC(=O)OCCCc1c[nH]cn1`, the Activity entry was “Partial agonist” in assay [11] and “Antagonist” in [9]. For `FC(F)(F)c1cccc(OCCc2c[nH]cn2)c1`, the 50% effective dose (ED50) in the assay with Mus musculus [2] was under 10 mg/kg. Moreover, at Histamine H3 receptor, the Ki was determined as 18 nM. Besides, in the assay with Mus musculus [12], the Intrinsic activity is reported as 0. At Histamine H3 receptor, `CCc1cccc(OCCCc2cnc[nH]2)c1` returned an inhibition constant Ki of 15 nM. As for `NCCCCCc1c[nH]cn1`, the Activity entry in assay [4] is “Partial agonist”; in the assay filed under Cavia porcellus, “Antagonist”. On to `FC(F)(F)c1cccc(SCCCc2c[nH]cn2)c1`, for which the ED50 with Mus musculus [2] was over 10 mg/kg. This compound also had a Ki on Histamine H3 receptor of 38 nM. With `CC(C)(C)CNC(=O)OCCCc1c[nH]cn1`, the Activity entry in assay [9] is “Antagonist”. In turn, `CC(C)c1cccc(OCCCc2cnc[nH]2)c1` displayed an inhibition constant Ki at Histamine H3 receptor of 29 nM.

Regarding `FC(F)(F)c1cccc(SCCc2c[nH]cn2)c1`, the Intrinsic activity is 0.7 in the assay filed under Mus musculus [1] and 0.4 in [3]. In the assay on Mus musculus [2], the median effective dose (ED50) amounted to 0.94 mg/kg. On Histamine H3 receptor, `Brc1cccc(OCCCc2cnc[nH]2)c1` gave a Ki of 19 nM. In turn, `CC(=O)c1cccc(OCCCc2cnc[nH]2)c1` returned an inhibitory constant (Ki) on Histamine H3 receptor of 20 nM. Turning to `Ic1ccc(COCCCc2c[nH]cn2)cc1`, the Activity result in assay [13] is “Partial agonist”.

For the compound `CC(NC(=O)OCCCc1c[nH]cn1)C(C)(C)C` (stereo not drawn), the Activity result in assay [9] was “Antagonist”. As for `CC(C)(C)c1cccc(OCCCc2c[nH]cn2)c1`, the Intrinsic activity in the assay listed under Mus musculus [1] came to 0.78; in assay [3], 0.28. For the same compound, the ED50 with Mus musculus [2] was 0.8 mg/kg.

For `S=C(NC1CCCCC1)N1CCC(c2cnc[nH]2)CC1` [THIOPERAMIDE], the ED50 with Mus musculus [2] turned out to be 1 mg/kg. `c1ccc(OCCCc2c[nH]cn2)cc1`: the ED50 in the assay on Mus musculus [2] is over 10 mg/kg. In the case of `N=C(N)SCCc1c[nH]cn1`, the Activity result is “Partial agonist” in [4] and “Antagonist” in the assay listed under Cavia porcellus. For `N#Cc1ccc(OCCCc2c[nH]cn2)cc1`, the Intrinsic activity in the assay filed under Mus musculus [1] is reported as 0. The 50% effective dose (ED50) in the assay with Mus musculus [2] turned out to be 0.54 mg/kg.

For the compound `O=[N+]([O-])c1cccc(OCCCc2c[nH]cn2)c1`, the Intrinsic activity in the assay listed under Mus musculus [1] is 0.61; in [3], 0.1. The ED50 in the assay with Mus musculus [2] is 1.1 mg/kg.

For `CC(C)(C)CCOCCCc1c[nH]cn1`, in assay [6], the Activity result was “Agonist”.
